Experimental data from PubChem BioAssay.

Each molecule was assayed against Muscarinic acetylcholine receptor M4 (Homo sapiens) (UniProt P08173) (assay: M4-linked GIRK flux change, two-sided – cell-based, HEK293 M4/GIRK, thallium flux, BTC-AM, M4 allosteric agonist project, primary screen (AID 625;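 note: thallium influx through GIRK channels coupled to M4 in HEK293 cells with BTC-AM dye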)). Details: at 10 µM, actives lie on both sides;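 active = fluorescence slope after compound addition differing from the mean of all tested samples at 99.7% confidence, mostly higher but some lower; inactive = the rest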.
Muscarinic acetylcholine receptor M4 (Homo sapiens), sequence (P08173 whole entry, looked up): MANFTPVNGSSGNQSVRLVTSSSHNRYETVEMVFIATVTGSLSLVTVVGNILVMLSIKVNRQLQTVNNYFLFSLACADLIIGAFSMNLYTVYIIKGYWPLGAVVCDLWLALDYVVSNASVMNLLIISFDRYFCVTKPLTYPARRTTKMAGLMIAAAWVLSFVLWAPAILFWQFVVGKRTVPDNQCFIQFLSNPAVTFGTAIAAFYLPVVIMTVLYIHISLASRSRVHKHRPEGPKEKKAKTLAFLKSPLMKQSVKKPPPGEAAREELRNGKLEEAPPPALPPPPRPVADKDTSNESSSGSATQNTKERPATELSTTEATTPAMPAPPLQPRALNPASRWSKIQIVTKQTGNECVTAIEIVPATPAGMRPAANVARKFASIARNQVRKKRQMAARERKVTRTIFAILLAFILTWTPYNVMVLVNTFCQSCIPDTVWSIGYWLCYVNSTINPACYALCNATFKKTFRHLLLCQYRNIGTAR
Method in brief: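 assay system = HEK293 cells with M4 receptor and GIRK channels | medium = pH 7.3 thallium assay buffer | doses = 10 µM final, single point | timing = cells overnight at 37 °C, BTC-AM loading 1 h, reads 2 min total | signal = BTC-AM fluorescence, 1 Hz kinetic reads | read-out = post-addition slope, 15–24 s, of baseline-normalized fluorescence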

Fluorescence slope, inactive:
Cc1cc(C)n(S(=O)(=O)/C=C/c2ccccc2)n1 0.00397
N#Cc1nc(-c2ccc(F)cc2)oc1N1CCCC1 0.0076
CCOC(=O)c1[nH]c2ccc(C)cc2c1N=CN(CC)CC 0.00485
Cn1c(NCCCO)nc2c1c(=O)n(Cc1ccccc1F)c(=O)n2C 0.00567
C=CCOc1ccc(/C(O)=C2/C(=O)C(=O)N(CCCN3CCOCC3)C2c2ccc(OC)cc2)cc1 (stereo not given) 0.00475
CCOc1ccc2c(c1)n([O-])c1c([n+]2=O)CCCC1 0.0052
CCCC(=O)N1CCc2[nH]c3ccccc3c2C1 0.0054
CCN(CC)c1nc(N2CCOCC2)c(C#N)c2c1CN(C)CC2 0.00408
CN1C(=O)C2(c3ccccc31)C1CCCC=C1C(C#N)=C(N)C2(C#N)C#N (stereo not given) 0.00434
Cc1sc(-n2c(C)ccc2C)c(C#N)c1C 0.00469
CCN(CC)CCN1C(=O)C(O)=C(C(C)=O)C1c1ccc(OC)c(OC)c1 (stereo not given) 0.00464
CCOC(=O)C(C(=O)OCC)N(C#N)c1nc(SC)nc(N(C)C)n1 0.00538
CCSc1nnc(NC(=O)C(C)(C(F)(F)F)C(F)(F)F)s1 0.00486
CC(C)=CCC(C)(C)CNC(=O)NC1CCCCC1 0.00622
CCCOC(=O)CSC1=C(C#N)C(c2ccc3c(c2)OCO3)CC(=O)N1 (stereo not given) 0.00536
COc1ccc(N2CC(=O)N(c3ccc(OC)c(OC)c3)CC2=O)cc1OC 0.00438
CCCCCCOc1ccc(C(=O)n2cnc(N)n2)cc1 0.00638
CCSc1nc2sc3c(c2c2nnc(SCC(=O)NCc4ccco4)n12)CCCC3 0.00576
C=CCc1cccc(CNc2nc3ccccc3n2C(C)C)c1O 0.00595
O=C(Nc1ccc(N2CCN(C(=O)c3ccccc3)CC2)c(Cl)c1)c1ccc(Br)o1 0.00435
COc1ccc(NC(=O)c2c(C)cc(=O)oc2C)c(OC)c1 0.00518
Cc1c(C)[n+](=O)c2c(n1[O-])CCC2 0.00544
COC(=O)CCc1c(C)[nH]c(=S)[nH]c1=O 0.00625
CCOC(=O)C1=C(N)n2c(s/c(=C\c3cccnc3)c2=O)=C(C(=O)OC)C1c1cccnc1 (stereo not given) 0.00354
COc1ccc(CNc2oc(COc3ccc(Cl)cc3)nc2C#N)cc1 0.00987
CC1(C)Cc2[nH]c(=O)c(C#N)cc2CS1 0.00467
COc1ccccc1C1CC(c2ccc(Cl)cc2)Nc2nc(N)nn21 (stereo not given) 0.00483
CCOC(=O)C(C)Oc1ccc2c(C)cc(=O)oc2c1C(C)=O (stereo not given) 0.00606
CCC1(C)Cc2c(sc(NC(=O)CCC(=O)O)c2C#N)CO1 (stereo not given) 0.00482
Cc1cc(C)n(CC(=O)c2ccccc2)c(=O)c1C#N 0.0047
COc1cccc(Cn2c(NCc3ccccn3)nc3c2c(=O)n(C)c(=O)n3C)c1 0.00592
O=C(NCCCN1CCOCC1)C1(c2ccccc2)CCOCC1 0.0058
O=C(NCc1ccco1)c1ccc(=O)[nH]n1 0.00665
CC(NC(=O)CSc1nc2c(cc1C#N)CN(C)CC2)c1ccccc1 (stereo not given) 0.00365
COc1cccc(C(=O)OC2CCCN(C)C2)c1 (stereo not given) 0.00427
Cn1c(=O)[nH]c(=O)c2c1nc(N1CCN(c3cccc(Cl)c3)CC1)n2CCCc1ccccc1 0.0083
CCOC(=O)c1[nH]c2ccc(OC)cc2c1NC(=O)CCN1CCCC(C)C1 (stereo not given) 0.00513
O=C(NCc1ccccc1)C1C(=O)N(Cc2ccccc2)C(=O)C1C1(O)CCCC1 (stereo not given) 0.00572
COC(=O)c1ccccc1NC(=O)C1COc2ccccc2O1 (stereo not given) 0.00637
CCOC(=O)c1[nH]c2ccccc2c1N=CN(CC)CC 0.00609
